ChEMBL document CHEMBL4145560, “Conformationally Constrained Cinnolinone Nucleoside Analogues as Siderophore Biosynthesis Inhibitors for Tuberculosis” (ACS Med Chem Lett, 2018)
The source made the active and inactive calls. The calls are words filed in the database; no cut-off is given here.

Biological target: T1, Salicyl-AMP ligase / salicyl-S-ArCP synthetase (Mycobacterium tuberculosis, UniProt P71716)
T1 sequence (P71716 whole entry): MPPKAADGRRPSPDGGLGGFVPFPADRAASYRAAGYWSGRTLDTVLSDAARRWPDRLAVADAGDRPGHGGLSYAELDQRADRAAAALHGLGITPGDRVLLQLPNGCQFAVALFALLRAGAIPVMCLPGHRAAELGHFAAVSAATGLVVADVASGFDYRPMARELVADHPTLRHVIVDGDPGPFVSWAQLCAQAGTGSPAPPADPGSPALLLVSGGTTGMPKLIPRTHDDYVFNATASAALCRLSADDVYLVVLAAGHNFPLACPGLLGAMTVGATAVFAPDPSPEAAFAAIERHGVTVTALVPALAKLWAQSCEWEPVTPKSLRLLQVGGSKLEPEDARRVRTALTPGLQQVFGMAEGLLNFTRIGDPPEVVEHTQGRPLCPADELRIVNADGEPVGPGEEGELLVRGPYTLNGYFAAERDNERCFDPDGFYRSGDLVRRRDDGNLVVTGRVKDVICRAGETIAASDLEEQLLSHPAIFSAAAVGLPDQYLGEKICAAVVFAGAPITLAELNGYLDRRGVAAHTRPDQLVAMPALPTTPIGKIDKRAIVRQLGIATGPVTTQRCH
Test: Inhibition of Mycobacterium tuberculosis recombinant salicylate ligase MbtA expressed in Escherichia coli using salicylic acid as substrate after 20 mins by [32P]PPi-ATP exchange based scintillation counting analysis
Details: read-out: Ki(app)
Summary of the method: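 Recombinant MbtA (7 nM) in a [32P]PPi-ATP exchange assay under initial-velocity conditions at pH 8.0. Substrates were 10 mM ATP, 250 μM salicylic acid and 1 mM PPi. Concentration–response data were fitted to the Morrison tight-binding equation to give apparent Ki.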

Row | Compound | Ki
1 | CCN(CC)CC.Nc1ncnc2c1ncn2[C@@H]1O[C@H](CNS(=O)(=O)c2n[nH]c3cc(F)ccc3c2=O)[C@@H](O)[C@H]1O | 0.0116 µM
2 | Nc1ncnc2c1ncn2[C@@H]1O[C@H](CNS(=O)(=O)c2n[nH]c3ccccc3c2=O)[C@@H](O)[C@H]1O | 0.0144 µM
3 | Nc1ncnc2c1ncn2[C@@H]1O[C@H](CNS(=O)(=O)c2n[nH]c3ccc(F)cc3c2=O)[C@@H](O)[C@H]1O | 0.0209 µM

System: Mycobacterium tuberculosis
Test: Antimycobacterial activity against Mycobacterium tuberculosis H37Rv in glycerol alanine salts medium without ferric ammonium citrate at pH 6.6 after 10 to 14 days by broth microdilution method
Type: functional
Details: not given
Summary of the method: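 M. tuberculosis H37Rv grown in glycerol-alanine-salts medium at pH 6.6, with no ferric ammonium citrate or other added iron. MIC taken as the concentration inhibiting 99% of growth.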

Row | Compound | MIC99
4 | CCN(CC)CC.Nc1ncnc2c1ncn2[C@@H]1O[C@H](CNS(=O)(=O)c2n[nH]c3cc(F)ccc3c2=O)[C@@H](O)[C@H]1O | 2.3 µM
5 | Nc1ncnc2c1ncn2[C@@H]1O[C@H](CNS(=O)(=O)c2n[nH]c3ccccc3c2=O)[C@@H](O)[C@H]1O | 4.7 µM
6 | Nc1ncnc2c1ncn2[C@@H]1O[C@H](CNS(=O)(=O)c2n[nH]c3ccc(F)cc3c2=O)[C@@H](O)[C@H]1O | 4.7 µM

System: not listed separately
Test: Cytotoxicity against human HepG2 cells assessed as reduction in cell viability
Type: cell-based
Details: not given
Summary of the method: (§1)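 Viability of mammalian Vero and HepG2 cell lines tested up to a highest concentration of 200 μM.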

Row | Compound | CC50
7 | CCN(CC)CC.Nc1ncnc2c1ncn2[C@@H]1O[C@H](CNS(=O)(=O)c2n[nH]c3cc(F)ccc3c2=O)[C@@H](O)[C@H]1O | > 200 µM
8 | Nc1ncnc2c1ncn2[C@@H]1O[C@H](CNS(=O)(=O)c2n[nH]c3ccccc3c2=O)[C@@H](O)[C@H]1O | > 200 µM
9 | Nc1ncnc2c1ncn2[C@@H]1O[C@H](CNS(=O)(=O)c2n[nH]c3ccc(F)cc3c2=O)[C@@H](O)[C@H]1O | > 200 µM

System: not listed separately
Test: Cytotoxicity against African green monkey Vero cells assessed as reduction in cell viability
Type: cell-based
Details: chlorocebus sabaeus
Summary of the method: as §1

Row | Compound | CC50
10 | CCN(CC)CC.Nc1ncnc2c1ncn2[C@@H]1O[C@H](CNS(=O)(=O)c2n[nH]c3cc(F)ccc3c2=O)[C@@H](O)[C@H]1O | > 200 µM
11 | Nc1ncnc2c1ncn2[C@@H]1O[C@H](CNS(=O)(=O)c2n[nH]c3ccccc3c2=O)[C@@H](O)[C@H]1O | > 200 µM
12 | Nc1ncnc2c1ncn2[C@@H]1O[C@H](CNS(=O)(=O)c2n[nH]c3ccc(F)cc3c2=O)[C@@H](O)[C@H]1O | > 200 µM

System: Mycobacterium tuberculosis
Test: Antimycobacterial activity against Mycobacterium tuberculosis H37Rv in glycerol alanine salts medium without ferric ammonium citrate at pH 6.6 after 10 to 14 days in presence of 0.2 to 3.1 uM salicylate by broth microdilution method
Type: functional, organism-based
Details: not given
Summary of the method: (§2)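 MIC against M. tuberculosis in iron-deficient GAST medium supplemented with salicylate at 0, 0.2, 0.78, 3.1 or 12.5 μM. Salicylate was added to the growth medium to test antagonism of whole-cell activity.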

Row | Compound | Activity
13 | CCN(CC)CC.Nc1ncnc2c1ncn2[C@@H]1O[C@H](CNS(=O)(=O)c2n[nH]c3cc(F)ccc3c2=O)[C@@H](O)[C@H]1O | inactive
14 | Nc1ncnc2c1ncn2[C@@H]1O[C@H](CNS(=O)(=O)c2n[nH]c3ccccc3c2=O)[C@@H](O)[C@H]1O | inactive
15 | Nc1ncnc2c1ncn2[C@@H]1O[C@H](CNS(=O)(=O)c2n[nH]c3ccc(F)cc3c2=O)[C@@H](O)[C@H]1O | inactive

System: Mycobacterium tuberculosis
Test: Antimycobacterial activity against Mycobacterium tuberculosis H37Rv in glycerol alanine salts medium without ferric ammonium citrate at pH 6.6 after 10 to 14 days in presence of 12.5 uM salicylate by broth microdilution method
Type: functional
Details: not given
Summary of the method: as §2

Row | Compound | MIC
16 | Nc1ncnc2c1ncn2[C@@H]1O[C@H](COS(=O)(=O)NC(=O)c2ccccc2O)[C@@H](O)[C@H]1O | ≥ 50 µM
17 | CCN(CC)CC.Nc1ncnc2c1ncn2[C@@H]1O[C@H](CNS(=O)(=O)c2n[nH]c3cc(F)ccc3c2=O)[C@@H](O)[C@H]1O | ≥ 50 µM
18 | Nc1ncnc2c1ncn2[C@@H]1O[C@H](CNS(=O)(=O)c2n[nH]c3ccccc3c2=O)[C@@H](O)[C@H]1O | ≥ 50 µM
19 | Nc1ncnc2c1ncn2[C@@H]1O[C@H](CNS(=O)(=O)c2n[nH]c3ccc(F)cc3c2=O)[C@@H](O)[C@H]1O | ≥ 50 µM

System: Mycobacterium tuberculosis
Test: Antimycobacterial activity against wild type Mycobacterium tuberculosis in iron-free GAST medium at 0.04 to 10 uM after 8 days by two fold serial dilution method
Type: functional, organism-based
Details: not given

Row | Compound | Activity
20 | Nc1ncnc2c1ncn2[C@@H]1O[C@H](COS(=O)(=O)NC(=O)c2ccccc2O)[C@@H](O)[C@H]1O | Active

Biological target: T2, Salicyl-AMP ligase / salicyl-S-ArCP synthetase (Mycobacterium tuberculosis) (UniProt P71716)
T2 sequence (whole entry): T1 sequence (P71716 whole entry)
Test: Inhibition of salicylate ligase MbtA in Mycobacterium tuberculosis H37Rv in iron-free GAST medium assessed as reduction in cell-wall associated lipophilic mycobactin-T production at pH 7.4 at 5 times MIC after 27 hrs by LC-MS/MS method relative to control
Details: not given
Summary of the method: (§3)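 M. tuberculosis grown in iron-deficient GAST medium from an initial OD650 of 0.2, with or without inhibitor at 5 × MIC, for 27 and 70 h. Mycobactin-T (cell-wall associated) and carboxymycobactin (secreted plus cell-wall associated) quantified by LC–MS/MS in MRM mode against synthetic standards. Values normalized to cell density.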

Row | Compound | fold change (FC)
21 | CCN(CC)CC.Nc1ncnc2c1ncn2[C@@H]1O[C@H](CNS(=O)(=O)c2n[nH]c3cc(F)ccc3c2=O)[C@@H](O)[C@H]1O | > 2

Biological target: T2, Salicyl-AMP ligase / salicyl-S-ArCP synthetase (Mycobacterium tuberculosis)
Test: Inhibition of salicylate ligase MbtA in Mycobacterium tuberculosis H37Rv in iron-free GAST medium assessed as reduction in cell-wall associated lipophilic mycobactin-T production at pH 7.4 at 5 times MIC after 70 hrs by LC-MS/MS method relative to control
Details: not given
Summary of the method: as §3

Row | Compound | fold change (FC)
22 | CCN(CC)CC.Nc1ncnc2c1ncn2[C@@H]1O[C@H](CNS(=O)(=O)c2n[nH]c3cc(F)ccc3c2=O)[C@@H](O)[C@H]1O | 5

Biological target: T2, Salicyl-AMP ligase / salicyl-S-ArCP synthetase (Mycobacterium tuberculosis)
Test: Inhibition of salicylate ligase MbtA in Mycobacterium tuberculosis H37Rv in iron-free GAST medium assessed as reduction in water-soluble carboxymycobactin production at pH 7.4 at 5 times MIC after 27 to 70 hrs by LC-MS/MS method relative to control
Details: not given
Summary of the method: as §3

Row | Compound | fold change (FC)
23 | CCN(CC)CC.Nc1ncnc2c1ncn2[C@@H]1O[C@H](CNS(=O)(=O)c2n[nH]c3cc(F)ccc3c2=O)[C@@H](O)[C@H]1O | 1.5

System: not listed separately
Test: AUC (0 to 8 hrs) in Sprague-Dawley rat at 25 mg/kg, po administered as single dose via gavage by LC-MS/MS method
Type: ADME, organism-based
Parameters: time < 8 hr, dose 25 mg/kg, route oral
Details: in vivo
Summary of the method: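 Female Sprague–Dawley rats (n = 3), single oral dose 25 mg/kg. Plasma levels at time points measured by LC–MS/MS. AUC over 0–8 h, reported as mean ± SD.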

Row | Compound | AUC(0-t) at 8 h
24 | Nc1ncnc2c1ncn2[C@@H]1O[C@H](COS(=O)(=O)NC(=O)c2ccccc2O)[C@@H](O)[C@H]1O | 1100 ng·h/mL
25 | CCN(CC)CC.Nc1ncnc2c1ncn2[C@@H]1O[C@H](CNS(=O)(=O)c2n[nH]c3cc(F)ccc3c2=O)[C@@H](O)[C@H]1O | 967 ng·h/mL

System: not listed separately
Test: AUC (0 to 8 hrs) in Sprague-Dawley rat at 2.5 mg/kg, iv administered as single dose via bolus injection by LC-MS/MS method
Type: ADME, organism-based
Parameters: time < 8 hr, dose 2.5 mg/kg, route intravenous
Details: in vivo
Summary of the method: (§4)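 Female Sprague–Dawley rats (n = 3), single i.v. dose 2.5 mg/kg. Plasma concentrations at several time points by LC–MS/MS. AUC taken over 0–8 h. Clearance, volume of distribution and half-life derived from the i.v. curve, with elimination monoexponential. Reported as mean ± SD.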

Row | Compound | AUC(0-t) at 8 h
26 | Nc1ncnc2c1ncn2[C@@H]1O[C@H](COS(=O)(=O)NC(=O)c2ccccc2O)[C@@H](O)[C@H]1O | 8650 ng·h/mL
27 | CCN(CC)CC.Nc1ncnc2c1ncn2[C@@H]1O[C@H](CNS(=O)(=O)c2n[nH]c3cc(F)ccc3c2=O)[C@@H](O)[C@H]1O | 4630 ng·h/mL

System: not listed separately
Test: Volume of distribution at steady state in Sprague-Dawley rat at 2.5 mg/kg, iv administered as single dose via bolus injection by LC-MS/MS method
Type: ADME, organism-based
Details: in vivo, read-out: Vdss
Summary of the method: as §4

Row | Compound | Vd
28 | Nc1ncnc2c1ncn2[C@@H]1O[C@H](COS(=O)(=O)NC(=O)c2ccccc2O)[C@@H](O)[C@H]1O | 0.079 L/kg
29 | CCN(CC)CC.Nc1ncnc2c1ncn2[C@@H]1O[C@H](CNS(=O)(=O)c2n[nH]c3cc(F)ccc3c2=O)[C@@H](O)[C@H]1O | 0.57 L/kg

System: not listed separately
Test: Clearance in Sprague-Dawley rat at 2.5 mg/kg, iv administered as single dose via bolus injection by LC-MS/MS method
Type: ADME, organism-based
Details: in vivo
Summary of the method: as §4

Row | Compound | clearance
30 | Nc1ncnc2c1ncn2[C@@H]1O[C@H](COS(=O)(=O)NC(=O)c2ccccc2O)[C@@H](O)[C@H]1O | 4.9 mL/min/kg
31 | CCN(CC)CC.Nc1ncnc2c1ncn2[C@@H]1O[C@H](CNS(=O)(=O)c2n[nH]c3cc(F)ccc3c2=O)[C@@H](O)[C@H]1O | 8.9 mL/min/kg

System: not listed separately
Test: Elimination half life in Sprague-Dawley rat at 2.5 mg/kg, iv administered as single dose via bolus injection by LC-MS/MS method
Type: ADME, organism-based
Details: in vivo, read-out: beta t1/2
Summary of the method: as §4

Row | Compound | half-life
32 | Nc1ncnc2c1ncn2[C@@H]1O[C@H](COS(=O)(=O)NC(=O)c2ccccc2O)[C@@H](O)[C@H]1O | 11 min
33 | CCN(CC)CC.Nc1ncnc2c1ncn2[C@@H]1O[C@H](CNS(=O)(=O)c2n[nH]c3cc(F)ccc3c2=O)[C@@H](O)[C@H]1O | 40 min

System: not listed separately
Test: Oral bioavailability in Sprague-Dawley rat at 25 mg/kg administered as single dose via gavage by LC-MS/MS method
Type: ADME, organism-based
Details: in vivo
Summary of the method: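 Oral bioavailability (F) in female Sprague–Dawley rats (n = 3), calculated by comparing AUC0–8h after a single 25 mg/kg p.o. dose with AUC0–8h after a 2.5 mg/kg i.v. dose. Plasma levels measured by LC–MS/MS.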

Row | Compound | bioavailability
34 | Nc1ncnc2c1ncn2[C@@H]1O[C@H](COS(=O)(=O)NC(=O)c2ccccc2O)[C@@H](O)[C@H]1O | < 1%
35 | CCN(CC)CC.Nc1ncnc2c1ncn2[C@@H]1O[C@H](CNS(=O)(=O)c2n[nH]c3cc(F)ccc3c2=O)[C@@H](O)[C@H]1O | 2.1%
